Test [1] relates to A2780S. Nature of the test: Antiproliferative activity against human A2780S cells after 48 hrs by MTT assay. Format: functional, cell-based. Summed up:
(§1)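 Cells seeded at 3×10³/well and grown 24 h, then exposed 48 h to six final concentrations, twofold steps down from 30. MTT (5 mg/mL) was added for 2–4 h at 37 °C. Supernatant was removed, formazan dissolved in DMSO, and OD read at 570 nm. Results are given as IC50, or as percent inhibition where IC50 exceeds the top concentration. At least three runs.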
On the technique in general: Tetrazolium dyes change colour on reduction, which living cells bring about.

The subject of another test is A2780/Taxol. Nature of the test: Antiproliferative activity against human A2780T cells at 30 uM after 48 hrs by MTT assay relative to control. Format: functional. Summed up:
as §1

The test system of a further test is NCI-H1299. Nature of the test: Antiproliferative activity against human NCI-H1299 cells after 48 hrs by MTT assay. Format: functional, cell-based. As to conditions: NCI-H1299, 48 h. Summed up: as §1
A further test deals with BGC-823. Nature of the test: Antiproliferative activity against human BGC823 cells after 48 hrs by MTT assay. It is filed as functional, cell-based. The settings on record: BGC-823, 48 h. Summed up:
as §1

For the next test, the system named is CT26. Nature of the test: Antiproliferative activity against mouse CT26 cells after 48 hrs by MTT assay. Format: functional, cell-based. As to conditions: CT26, 48 h. Summed up: as §1
A further test has as its system HCT-116. Nature of the test: Antiproliferative activity against human HCT116 cells after 48 hrs by MTT assay. Format: functional, cell-based. As to conditions: HCT-116, 48 h. Summed up: as §1
In a further test the test system is A549. Kind of test: Antiproliferative activity against human A549 cells after 48 hrs by MTT assay. Format: functional, cell-based. As to conditions: A549, 48 h. Summed up: as §1
A further test relates to MCF7. Kind of test: Antiproliferative activity against human MCF7 cells after 48 hrs by MTT assay. It is filed as functional, cell-based. As to conditions: MCF7, 48 h. Summed up:
as §1

For a further test, the system named is NCI-H1975. Kind of test: Antiproliferative activity against human NCI-H1975 cells after 48 hrs by MTT assay. Format: functional, cell-based. The settings on record: NCI-H1975, 48 h. Summed up:
as §1

The subject of test [2] is A2780S. Nature of the test: Antiproliferative activity against human A2780S cells at 30 uM after 48 hrs by MTT assay relative to control. It is filed as functional. Summed up:
as §1

As a reminder, the IC50 is the point on the concentration scale where inhibition reaches its midpoint. Low readings indicate inhibition by little substance, high ones a need for much substance. As usually defined, the inhibition is how much of the control response was suppressed. Read a high inhibition as a strong effect.

Consider `CCC[C@@H]1C(C=O)=C[C@H]2[C@@H](c3ccccc3O[C@@H]2CCC)[C@@]12C(=O)Nc1ccccc12`, for which the IC50 is 25.7 µM with A2780S [1]; above 30 µM with NCI-H1299; above 30 µM with BGC-823; above 30 µM in the test with CT26; above 30 µM in the test on HCT-116; above 30 µM in the test on A549. The IC50 in the test on MCF7 and in the test with NCI-H1975 was above 30 µM each time. The inhibition at 30 µM in the test with A2780/Taxol was 33.1%.
As to `C[C@@H]1C(C=O)=C[C@H]2[C@@H](c3ccccc3O[C@@H]2C)[C@@]12C(=O)Nc1ccccc12`, the inhibition at 30 µM came out at 23.5% in the test with A2780S [2] and 17.3% in the test on A2780/Taxol. The IC50 in the test on NCI-H1299, with BGC-823, in the test on CT26, with HCT-116, with A549 and with MCF7 was above 30 µM throughout. The molecule also registered an IC50 with NCI-H1975 above 30 µM.
As for `O=CC1=C[C@@H]2COc3ccccc3[C@H]2C2(C1)C(=O)Nc1ccccc12` (some centres not stated), the IC50 was 21.6 µM in the test on A2780S [1]; above 30 µM in the test with NCI-H1299; above 30 µM in the test on BGC-823; 27.1 µM in the test on CT26; 25.8 µM with HCT-116; above 30 µM in the test with A549. Also, the IC50 with MCF7 and in the test with NCI-H1975 was above 30 µM in each case. Besides, the inhibition at 30 µM in the test with A2780/Taxol came to 25%.
As to `C[C@@H]1C(C=O)=C[C@H]2[C@@H](c3ccccc3O[C@@H]2C)[C@@]12C(=O)Nc1cc(Cl)ccc12`, the IC50 was 19.7 µM in the test with A2780S [1]; above 30 µM with NCI-H1299; above 30 µM with BGC-823; above 30 µM in the test with CT26; above 30 µM in the test on HCT-116; above 30 µM in the test on A549. Also, the IC50 in the test with MCF7 and in the test on NCI-H1975 was above 30 µM each time. This molecule yielded an inhibition at 30 µM in the test on A2780/Taxol of 13.1%.
`C[C@@H]1C(C=O)=C[C@H]2[C@@H](c3ccccc3O[C@@H]2C)[C@@]12C(=O)N(c1ccccc1)c1ccccc12`: the IC50 in the test on A2780S [1] was 18.9 µM; in the test with NCI-H1299 it was 30 µM; in the test with BGC-823 it was 25.7 µM; in the test with CT26, above 30 µM; with HCT-116, above 30 µM; with A549, above 30 µM. Also, the IC50 with MCF7 and with NCI-H1975 was above 30 µM each time. Moreover, in the test with A2780/Taxol, testing at 30 µM gave an inhibition of 40.6%.
With `C[C@@H]1C(C=O)=C[C@H]2[C@@H](c3cc(Cl)ccc3O[C@@H]2C)[C@@]12C(=O)Nc1ccccc12`, the results for the inhibition at 30 µM in the test on A2780S [2] and with A2780/Taxol were 16.5% and 5.8%, respectively. Also, the IC50 with NCI-H1299, with BGC-823, with CT26, with HCT-116, in the test on A549 and in the test with MCF7 was above 30 µM each time. In addition, in the test with NCI-H1975, the IC50 was above 30 µM.
With `C[C@@H]1C(C=O)=C[C@H]2[C@@H](c3ccccc3O[C@@H]2C)[C@@]12C(=O)N(C)c1ccccc12`, the results for the inhibition at 30 µM in the test on A2780S [2] and in the test with A2780/Taxol were 26.3% and 4.5%, respectively. In addition, the IC50 with NCI-H1299, in the test with BGC-823, in the test on CT26, in the test on HCT-116, in the test on A549 and in the test on MCF7 was above 30 µM in each case. This molecule also registered an IC50 with NCI-H1975 above 30 µM.
For `C[C@@H]1C(C=O)=C[C@H]2[C@@H](c3ccccc3N[C@@H]2C)[C@@]12C(=O)Nc1ccccc12`, the inhibition at 30 µM with A2780S [2] stood at 47.2%; in the test on A2780/Taxol it was 15.2%. In addition, the IC50 in the test with NCI-H1299, in the test with BGC-823, in the test with CT26, with HCT-116, in the test on A549 and in the test with MCF7 was above 30 µM each time. The same molecule came in with an IC50 in the test with NCI-H1975 above 30 µM.
Take `COc1ccc2c(c1)O[C@H](C)[C@H]1C=C(C=O)[C@@H](C)[C@]3(C(=O)Nc4ccccc43)[C@H]21`: the figures for the inhibition at 30 µM in the test with A2780S [2] and with A2780/Taxol were 9.3% and 3.9%, respectively. The IC50 in the test on NCI-H1299, with BGC-823, with CT26, in the test on HCT-116, with A549 and with MCF7 was above 30 µM in each case. The IC50 with NCI-H1975 is above 30 µM.
With `Cc1ccc2c(c1)[C@@H]1[C@H](C=C(C=O)[C@@H](C)[C@]13C(=O)Nc1ccccc13)[C@@H](C)O2`, the inhibition at 30 µM in the test with A2780S [2] came to 28.2%; with A2780/Taxol, 10.4%. The IC50 in the test with NCI-H1299, in the test with BGC-823, in the test on CT26, in the test on HCT-116, in the test on A549 and in the test with MCF7 was above 30 µM throughout. In the test with NCI-H1975, this molecule had an IC50 above 30 µM.
Consider `C[C@@H]1C(C=O)=C[C@H]2[C@@H](c3cc([N+](=O)[O-])ccc3O[C@@H]2C)[C@@]12C(=O)Nc1ccccc12`, for which the results for the inhibition at 30 µM with A2780S [2] and in the test on A2780/Taxol were 25.2% and 0.2%, respectively. In addition, the IC50 with NCI-H1299, with BGC-823, with CT26, with HCT-116, in the test on A549 and in the test on MCF7 was above 30 µM throughout. Moreover, the IC50 in the test with NCI-H1975 was above 30 µM.
Take `C[C@@H]1C(C=O)=C[C@H]2[C@@H](c3cc(F)ccc3O[C@@H]2C)[C@@]12C(=O)Nc1ccccc12`: the inhibition at 30 µM with A2780S [2] was determined as 22.7%; with A2780/Taxol it was 2.6%. For the same molecule, the IC50 with NCI-H1299, in the test on BGC-823, in the test on CT26, with HCT-116, with A549 and with MCF7 was above 30 µM each time. Further, in the test on NCI-H1975, the IC50 is above 30 µM.
On to `C[C@@H]1C(C=O)=C[C@H]2[C@@H](c3cccc(F)c3O[C@@H]2C)[C@@]12C(=O)Nc1ccccc12`, for which the inhibition at 30 µM came out at 22.2% in the test with A2780S [2] and 5.7% in the test on A2780/Taxol. Besides, the IC50 in the test with NCI-H1299, in the test on BGC-823, in the test on CT26, in the test on HCT-116, with A549 and in the test with MCF7 was above 30 µM each time. Besides, the IC50 with NCI-H1975 was above 30 µM.
For `C[C@@H]1C(C=O)=C[C@H]2[C@@H](c3ccccc3OC2(C)C)[C@@]12C(=O)Nc1ccccc12`, the inhibition at 30 µM came to 14.4% with A2780S [2] and 3.8% in the test on A2780/Taxol. Also, the IC50 with NCI-H1299, in the test on BGC-823, in the test with CT26, in the test on HCT-116, in the test with A549 and in the test with MCF7 was above 30 µM in each case. In the test with NCI-H1975, this molecule showed an IC50 above 30 µM.
Consider `C[C@@H]1C(C=O)=C[C@H]2[C@@H](c3cc(Br)ccc3O[C@@H]2C)[C@@]12C(=O)Nc1ccccc12`, for which the inhibition at 30 µM in the test with A2780S [2] came to 35.9%; in the test on A2780/Taxol it was 2.3%. The IC50 with NCI-H1299, with BGC-823, in the test on CT26, in the test with HCT-116, with A549 and with MCF7 was above 30 µM in each case. Besides, in the test on NCI-H1975, the IC50 is above 30 µM.
As for `C[C@@H]1C(C=O)=C[C@H]2[C@@H](c3ccccc3O[C@@H]2C)[C@@]12C(=O)Nc1ccc(F)cc12`, the inhibition at 30 µM with A2780S [2] came out at 14.5%; with A2780/Taxol, 4.4%. Moreover, the IC50 in the test on NCI-H1299, with BGC-823, with CT26, with HCT-116, in the test on A549 and with MCF7 was above 30 µM each time. In the test with NCI-H1975, this molecule had an IC50 above 30 µM.
Turning to `CC[C@@H]1C(C=O)=C[C@H]2[C@@H](c3ccccc3O[C@@H]2CC)[C@@]12C(=O)Nc1ccccc12`, the results for the inhibition at 30 µM in the test with A2780S [2] and in the test on A2780/Taxol were 34.1% and 9%, respectively. The IC50 in the test on NCI-H1299, in the test on BGC-823, with CT26, in the test on HCT-116, in the test with A549 and with MCF7 was above 30 µM throughout. In addition, the IC50 with NCI-H1975 is above 30 µM.
As for `Cc1ccc2c(c1)[C@]1(C(=O)N2)[C@H](C)C(C=O)=C[C@H]2[C@H]1c1ccccc1O[C@@H]2C`, the inhibition at 30 µM in the test with A2780S [2] was found to be 12.8%; in the test with A2780/Taxol it was 7.1%. The IC50 in the test with NCI-H1299, in the test with BGC-823, with CT26, with HCT-116, in the test on A549 and in the test with MCF7 was above 30 µM each time. In the test with NCI-H1975, this molecule yielded an IC50 above 30 µM.

(Values after ChEMBL document CHEMBL4000211, “Discovery of novel polycyclic spiro-fused carbocyclicoxindole-based anticancer agents” (Eur J Med Chem, 2017).)
